Measurements from ChEMBL document CHEMBL2375315, “Alkaloids from the deep-sea-derived fungus Aspergillus westerdijkiae DFFSCS013” (J Nat Prod, 2013).

Legend:
Type in all cases: functional, cell-based
HL-60 = experiment: Cytotoxicity against human HL60 cells by MTT assay
Procedure, shortened: (§1)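 Human tumour lines (erythroid leukemic K562, promyelocytic leukemia HL-60, breast adenocarcinoma MCF-7, lung carcinoma A549) exposed to compounds; viability read by MTT method, following a previously published protocol; IC50 values derived.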

K562 = experiment: Cytotoxicity against human K562 cells by MTT assay; procedure, shortened: as §1
MCF7 = experiment: Cytotoxicity against human MCF7 cells by MTT assay; procedure, shortened: as §1
A549 = experiment: Cytotoxicity against human A549 cells by MTT assay; procedure, shortened: as §1

Compound	IC50 (HL-60) [µM]	IC50 (K562) [µM]	IC50 (MCF7) [µM]	IC50 (A549) [µM]
CC1(C)C=Cc2c(ccc3c2NC(=O)[C@@]32[C@@H](O)[C@@]34NC(=O)[C@]5(CCCN5C3=O)C[C@H]4C2(C)C)O1	> 10	53	> 10	> 10
CC(C)CC(=O)OC(/C(=N/O)C(N)=O)C(C)C (configuration not stated)	> 10	> 10	> 10	> 10
C[C@H]1NC(=O)c2ccccc2-n2c1nc1ccccc1c2=O	> 10	> 10	> 10	> 10
C[C@@H]1NC(=O)c2ccccc2-n2c1nc1c(O)cccc1c2=O	> 10	> 10	> 10	> 10
O=C1NCc2nc3c(O)cccc3c(=O)n2-c2ccccc21	> 10	> 10	> 10	> 10
C[C@@H]1NC(=O)c2ccccc2-n2c1nc1c(c2=O)C=CC=CO1	> 10	> 10	> 10	> 10
CC1(C)C=Cc2c3c(cc(Cl)c2O1)[C@@]1(C(=O)N3)[C@H](O)[C@@]23NC(=O)[C@]4(CCCN4C2=O)C[C@H]3C1(C)C	> 10	44	> 10	> 10
CC1(C)C=Cc2c(ccc3c2NC(=O)[C@@]32[C@H](O)[C@@]34NC(=O)[C@]5(CCCN5C3=O)C[C@H]4C2(C)C)O1 [SCLEROTIAMIDE]	45	26	> 10	> 10
